In ChEMBL document CHEMBL3286109, “Structure-activity relationship studies of indole-based compounds as small molecule HIV-1 fusion inhibitors targeting glycoprotein 41” (J Med Chem, 2014):
pEC50, pKi: −log10 of the molar value.

Tests used:
[1] = Binding affinity to HIV1 Envelope glycoprotein gp41 Fe(env2.0)3 using C18FL as probe by fluorescence assay; parameters: species or system Human immunodeficiency virus 1
[2] = Inhibition of HIV1 HXB2 gp41-mediated cell-cell fusion between viral envelope-expressing human HL2/3 cells to human TZM-bl cells by luciferase reporter assay; assay type: cell-based; conditions: Human immunodeficiency virus 1, HXB2, TZM-bl
[3] = test system: Human immunodeficiency virus 1; assay: Antiviral activity against HIV-1 Ba-L infected in human MAGI-CCR5 cells assessed as inhibition of viral replication after 48 hrs by chemiluminescence assay; assay type: functional, organism-based; conditions: Human immunodeficiency virus 1, Ba-L, MAGI-CCR5, 48 h
[4] = test system: Human immunodeficiency virus 1; assay: Antiviral activity against HIV-1 3B infected in human MAGI-CCR5 cells assessed as inhibition of viral replication after 48 hrs by chemiluminescence assay; assay type: functional, organism-based; conditions: Human immunodeficiency virus 1, 3B, MAGI-CCR5, 48 h
[5] = Cytotoxicity against human MAGI-CCR5 cells assessed as inhibition of cell viability by MTS assay; assay type: cell-based; conditions: read-out: TC50 (the source's name)
[6] = Cytotoxicity against human TZM-bl cells assessed as inhibition of cell viability by resazurin assay; conditions: read-out: TC50 (the source's name)
[7] = test system: Human immunodeficiency virus 1; assay: Antiviral activity against HIV-1 Ba-L subtype B infected in human PBMC assessed as reverse transcriptase activity after 6 days by microtiter plate-based assay; assay type: functional, organism-based; conditions: Human immunodeficiency virus 1, Ba-L subtype B, 144 h
Summary of the method: (§1)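 PBMCs from screened donors, Ficoll-purified, stimulated with 4 μg/mL phytohemagglutinin, kept in 20 U/mL IL-2; cells from two donors pooled, 5 × 10^4 cells/well.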

[8] = test system: Human immunodeficiency virus 1; assay: Antiviral activity against HIV-1 92BR014 subtype B infected in human PBMC assessed as reverse transcriptase activity after 6 days by microtiter plate-based assay; assay type: functional, organism-based; conditions: Human immunodeficiency virus 1, 92BR014 subtype B, 144 h; summary of the method: as §1
[9] = test system: Human immunodeficiency virus 1; assay: Antiviral activity against HIV-1 01CM0005BBY subtype CRF02_AG infected in human PBMC assessed as reverse transcriptase activity after 6 days by microtiter plate-based assay; assay type: functional, organism-based; conditions: Human immunodeficiency virus 1, 01CM0005BBY subtype CRF02_AG, 144 h; summary of the method: as §1
[10] = test system: Human immunodeficiency virus 1; assay: Antiviral activity against HIV-1 02CM0015BBY subtype CRF02_AG infected in human PBMC assessed as reverse transcriptase activity after 6 days by microtiter plate-based assay; assay type: functional, organism-based; conditions: Human immunodeficiency virus 1, 02CM0015BBY subtype CRF02_AG, 144 h; summary of the method: as §1
[11] = test system: Human immunodeficiency virus 1; assay: Antiviral activity against HIV-1 91DJ263 subtype CRF02_AG infected in human PBMC assessed as reverse transcriptase activity after 6 days by microtiter plate-based assay; assay type: functional, organism-based; conditions: Human immunodeficiency virus 1, 91DJ263 subtype CRF02_AG, 144 h; summary of the method: as §1
[12] = test system: Human immunodeficiency virus 1; assay: Antiviral activity against HIV-1 00UG_D26830M4 subtype D infected in human PBMC assessed as reverse transcriptase activity after 6 days by microtiter plate-based assay; assay type: functional, organism-based; conditions: Human immunodeficiency virus 1, 00UG_D26830M4 subtype D, 144 h; summary of the method: as §1
[13] = test system: Human immunodeficiency virus 1; assay: Antiviral activity against HIV-1 92UG001 subtype D infected in human PBMC assessed as reverse transcriptase activity after 6 days by microtiter plate-based assay; assay type: functional, organism-based; conditions: Human immunodeficiency virus 1, 92UG001 subtype D, 144 h; summary of the method: as §1
[14] = Cytotoxicity against human PBMC assessed as inhibition of cell viability by MTS assay; assay type: cell-based; conditions: read-out: TC50 (the source's name)
[15] = Therapeutic index, ratio of TC50 for human PBMC to EC50 for HIV-1 Ba-L subtype B infected in human PBMC; conditions: read-out: TI
[16] = Therapeutic index, ratio of TC50 for human PBMC to EC50 for HIV-1 92BR014 subtype B infected in human PBMC; conditions: read-out: TI
Summary of the method: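 Human PBMC from screened donors were Ficoll-purified, stimulated with 4 μg/mL phytohemagglutinin, and kept in 20 U/mL IL-2. Cells from two donors were pooled at 5 × 10^4 cells/well and given nine serial compound dilutions in triplicate, then HIV-1 at a final MOI of about 0.1. TC50 was measured in parallel cultures by MTS viability. TI = TC50/EC50.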

[17] = Therapeutic index, ratio of TC50 for human PBMC to EC50 for HIV-1 01CM0005BBY subtype CRF02_AG infected in human PBMC; conditions: read-out: TI
[18] = Therapeutic index, ratio of TC50 for human PBMC to EC50 for HIV-1 02CM0015BBY subtype CRF02_AG infected in human PBMC; conditions: read-out: TI
[19] = Therapeutic index, ratio of TC50 for human PBMC to EC50 for HIV-1 91DJ263 subtype CRF02_AG infected in human PBMC; conditions: read-out: TI
[20] = Therapeutic index, ratio of TC50 for human PBMC to EC50 for HIV-1 00UG_D26830M4 subtype D infected in human PBMC; conditions: read-out: TI
[21] = Therapeutic index, ratio of TC50 for human PBMC to EC50 for HIV-1 92UG001 subtype D infected in human PBMC; conditions: read-out: TI
[22] = Retardation factor of the compound using 40% EtOAc/hexanes as solvent system by silca gel chromatography; assay type: physicochemical
[23] = Retardation factor of the compound using 50% EtOAc/hexanes as solvent system by silca gel chromatography; assay type: physicochemical

Compound `COc1ccc(Cn2ccc3cc(-c4ccc5c(ccn5Cc5cccc(C(=O)O)c5)c4)ccc32)cc1` has a pKi [1] of 5.41, a pEC50 [2] of 4.92 and a pEC50 [3] of 4.74. For the same compound, the pEC50 [4] was 4.70, the CC50 [5] was 55000 nM and the CC50 [6] was greater than 100000 nM.
For `COC(=O)c1cccc(Cn2ccc3ccc(-c4ccc5ccn(Cc6cccc(C(=O)O)c6)c5c4)cc32)c1`, the pKi [1] was 6.22, the pEC50 [2] was 6.70 and the pEC50 [3] was 6.70. It also gave a pEC50 [4] of 6.70, a pEC50 [7] of 6.44 and an EC90 [7] of 630 nM. For the same compound, the pEC50 [8] was 6.34, the EC90 [8] was 1430 nM and the pEC50 [9] was 6.54. The EC90 [9] was 540 nM, the pEC50 [10] was 6.62 and the EC90 [10] was 520 nM. The pEC50 [11] was 6.41, the EC90 [11] was 920 nM and the pEC50 [12] was 6.46. For the same compound, the EC90 [12] was 580 nM, the pEC50 [13] was 6.40 and the EC90 [13] was 990 nM. It also gave a CC50 [5] of 15000 nM, a CC50 [14] of 11600 nM and a selectivity ratio [15] of 32.2. For the same compound, the selectivity ratio [16] was 25.3, the selectivity ratio [17] was 39.3 and the selectivity ratio [18] was 47.8. It also gave a selectivity ratio [19] of 29.7, a selectivity ratio [20] of 33.3 and a selectivity ratio [21] of 29.1. For the same compound, the Rf [22] was 0.13 and the CC50 [6] was 53000 nM.
For `CCOC(=O)c1cccc(Cn2ccc3ccc(-c4ccc5ccn(Cc6cccc(C(=O)O)c6)c5c4)cc32)c1`, the pKi [1] was 6.00, the pEC50 [2] was 6.15 and the pEC50 [3] was 6.52. The pEC50 [4] was 6.30, the pEC50 [7] was 6.39 and the EC90 [7] was 590 nM. For the same compound, the pEC50 [8] was 6.37, the EC90 [8] was 1230 nM and the pEC50 [9] was 6.47. It also gave an EC90 [9] of 550 nM, a pEC50 [10] of 6.43 and an EC90 [10] of 560 nM. For the same compound, the pEC50 [11] was 6.46, the EC90 [11] was 580 nM and the pEC50 [12] was 6.41. For the same compound, the EC90 [12] was 570 nM, the pEC50 [13] was 6.46 and the EC90 [13] was 1000 nM. For the same compound, the CC50 [5] was 43000 nM, the CC50 [14] was greater than 50000 nM and the selectivity ratio [15] was greater than 121. The selectivity ratio [16] was greater than 116, the selectivity ratio [17] was greater than 147 and the selectivity ratio [18] was greater than 137. For the same compound, the selectivity ratio [19] was greater than 141, the selectivity ratio [20] was greater than 128 and the selectivity ratio [21] was greater than 141. It also gave a Rf [23] of 0.48 and a CC50 [6] greater than 50000 nM.
`O=C(O)c1cccc(Cn2ccc3ccc(-c4ccc5cc[nH]c5c4)cc32)c1` showed a pKi [1] of 5.57, a pEC50 [2] of 4.82 and a pEC50 [3] of 4.22. For the same compound, the pEC50 [4] was 4.33, the CC50 [5] was greater than 50000 nM and the Rf [22] was 0.13. It also gave a CC50 [6] greater than 100000 nM.
Compound enfuvirtide has a pEC50 [7] of 8.12, an EC90 [7] of 23.6 nM and a pEC50 [8] of less than 5.70. It also gave an EC90 [8] greater than 2000 nM, an EC90 [9] of 55.8 nM and a pEC50 [10] of 7.77. The EC90 [10] was 43.4 nM, the pEC50 [11] was 6.92 and the EC90 [11] was 206 nM. It also gave a pEC50 [12] of 6.97, an EC90 [12] of 195 nM and an EC90 [13] of 71.3 nM. The CC50 [14] was greater than 2000 nM, the selectivity ratio [15] was greater than 265 and the selectivity ratio [17] was greater than 110. For the same compound, the selectivity ratio [18] was greater than 118, the selectivity ratio [19] was greater than 16.6 and the selectivity ratio [20] was greater than 18.6. The selectivity ratio [21] was greater than 36.
